Source: ChEMBL document CHEMBL3227950, “Ames test of 1-(X-phenyl)-3,3-dialkyltriazenes. A quantitative structure-activity study” (J Med Chem, 1979)

Tested on: Salmonella typhimurium
Test: Mutagenicity in Salmonella typhimurium strain TA92 assessed as number of bacterial revertants after 2 days by Ames test in presence of rat liver S9 fraction
Format: toxicity, organism-based
Conditions: salmonella enterica subsp. enterica serovar typhimurium, s9, 48 h
Method in brief: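 S. typhimurium TA92 (hisG46, pKM101) grown 12-16 h at 37 °C in nutrient broth (~10⁹ cells/mL). S-9 from livers of Aroclor 1254-induced female Sprague-Dawley rats (500 mg/kg ip, 5 days before sacrifice). Compound in Me₂SO, bacteria and S-9 mix preincubated 20 min at 30 °C, then plated in histidine/biotin top agar and incubated 2 days at 37 °C. Revertants were hand counted, with spontaneous control revertants subtracted. Triplicates were run. The end point was 30 revertants/10⁸ bacteria, interpolated to give log 1/C.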

| SMILES | log(1/C) |
| --- | --- |
| CN(/N=N/c1ccc(C(N)=O)cc1)C(C)(C)C | 3.83 |
| Cc1cccc(/N=N/N(C)C)c1 | 6.44 |
| CN(C)/N=N/c1cccc(NC(N)=O)c1 | 4.19 |
| CN(C)/N=N/c1[nH]cnc1C(N)=O [DACARBAZINE] | 3 |
| CN(C)/N=N/c1ccc(C(N)=O)cc1 | 4.04 |
| CC(=O)c1ccc(/N=N/N(C)C)cc1 | 4.47 |
| CN(C)/N=N/c1ccc(-c2ccccc2)cc1 | 7.67 |
| CN(C)/N=N/c1cccc(C(N)=O)c1 | 3.51 |
| CN(C)/N=N/c1ccc(S(N)(=O)=O)cc1 | 3.49 |
| CN(C)/N=N/c1ccc(NC(N)=O)cc1 | 5.59 |
| CN(C)/N=N/c1ccccc1 | 5.32 |
| CCCCN(C)/N=N/c1ccc(C(N)=O)cc1 | 5.41 |
| CN(C)/N=N/c1cc(C#N)cc(C#N)c1 | 3.46 |
| Cc1ccc(/N=N/N(C)C)cc1 | 7 |
| CN(C)/N=N/c1ccc(C(F)(F)F)cc1 | 5.99 |
| C=CCN(C)/N=N/c1ccc(C(N)=O)cc1 | 4.16 |
| CC(=O)Nc1ccc(/N=N/N(C)C)cc1 | 5.83 |
| COc1cc2c(c3oc(=O)c4c(c13)CCC4=O)[C@@H]1C=CO[C@@H]1O2 [AFLATOXIN] | 9.48 |
| CN(C)/N=N/c1ccc(Cl)cc1 | 6.48 |
| CN(C)/N=N/c1ccc(C#N)cc1 | 4.43 |
